Assay results taken from ChEMBL document CHEMBL1177738, “Thiodiketopiperazines produced by the endophytic fungus Epicoccum nigrum” (J Nat Prod, 2010).
Active and inactive are the calls of the source. No cut-off for these calls is given here.

Columns and labels:
[1] = test system: HCT-116; assay: Cytotoxicity against human HCT116 cells; assay type: functional, cell-based
In short: (§1)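 Cytotoxicity against a panel of six human tumor lines (A549, Bel-7402, BGC-823, HCT-8, HCT-116, A2780) was measured in vitro by MTT assay.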

[2] = test system: Bel-7402; assay: Cytotoxicity against human Bel7402 cells; assay type: functional, cell-based; in short: as §1
[3] = test system: HCT-8; assay: Cytotoxicity against human HCT8 cells; assay type: functional, cell-based; in short: as §1
[4] = test system: A549; assay: Cytotoxicity against human A549 cells; assay type: functional, cell-based; in short: as §1
[5] = test system: A2780; assay: Cytotoxicity against human A2780 cells; assay type: functional, cell-based; in short: as §1
[6] = test system: BGC-823; assay: Cytotoxicity against human BGC823 cells; assay type: functional, cell-based; in short: as §1
[7] = Antiinflammatory activity in rat PMNC assessed as inhibition of platelet-activating factor-induced beta-glucuronidase release; assay type: functional
In short: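 In vitro assay on rat polymorphonuclear leukocytes stimulated with platelet-activating factor; β-glucuronidase release was measured, with a positive control run alongside. Inhibitory potency is reported as IC50 in µM.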

Compound	inhibition [1]	inhibition [2]	inhibition [3]	inhibition [4]	inhibition [5]	inhibition [6]	IC50 [7]
O=C1N2[C@H]3[C@H](C[C@]24SS[C@]12C[C@H]1[C@@H]([C@@H](O)CC[C@@H]1O)N2C4=O)[C@@H](O)CC[C@@H]3O	inactive	inactive	inactive	inactive	inactive	inactive	–
O=C1N[C@@H](Cc2ccccc2)C(=O)N[C@H]1Cc1ccccc1	inactive	inactive	inactive	inactive	inactive	inactive	–
CS[C@@]12C[C@H]3C(=O)C=C[C@H](O)[C@H]3N1C(=O)[C@]1(SC)C[C@H]3C(=O)CC[C@H](O)[C@H]3N1C2=O	inactive	inactive	inactive	inactive	inactive	inactive	–
O=C1C[C@H]2SS[C@@]34C[C@@H]1[C@@H]([C@H]2O)N3C(=O)[C@@]12C[C@H]3C(=O)C[C@@H](S1)[C@H](O)[C@H]3N2C4=O	inactive	inactive	inactive	inactive	inactive	inactive	–
CS[C@@]12C[C@H]3[C@@H]([C@@H](O)CC[C@@H]3O)N1C(=O)[C@]1(SC)C[C@H]3[C@@H]([C@@H](O)CC[C@@H]3O)N1C2=O	inactive	inactive	inactive	inactive	inactive	inactive	–
CS[C@@]12C[C@H]3C(=O)CC[C@H](O)[C@H]3N1C(=O)[C@]1(SC)C[C@H]3C(=O)CC[C@H](O)[C@H]3N1C2=O [EPICOCCIN G]	inactive	inactive	inactive	inactive	inactive	inactive	3.07 µM
CS[C@@]12CC3=CC=C[C@H](O)[C@H]3N1C(=O)[C@]13C[C@@]4(O)[C@H](C=C[C@H](O)[C@H]4N1C2=O)S3	inactive	inactive	inactive	inactive	inactive	inactive	–
O=C1CC[C@H](O)[C@H]2[C@H]1C[C@@]13SS[C@]4(C[C@H]5[C@@H]([C@@H](O)CC[C@@H]5O)N4C1=O)C(=O)N23	inactive	inactive	inactive	inactive	inactive	inactive	–
C[C@@H]1C(=O)O[C@H]2[C@H](O)[C@@]34[C@H]5C[C@@H](C(C)(C)C)[C@]36[C@@H](OC(=O)[C@@H]6O)O[C@@]4(C(=O)O5)[C@@]12O [GINKOLIDE B]	–	–	–	–	–	–	2.35 µM
O=C1C[C@@H]2SS[C@@]34C[C@@H]1[C@@H]([C@H]2O)N3C(=O)[C@@]12C[C@H]3C(=O)[C@H](S1)[C@H](O)[C@H](O)[C@H]3N2C4=O	inactive	inactive	inactive	inactive	inactive	inactive	–
CS[C@@]12C[C@H]3C(=O)CC[C@H](O)[C@H]3N1C(=O)[C@@]13C[C@H]4C(=O)C[C@@H](SS1)[C@H](O)[C@H]4N3C2=O [EPICOCCIN M]	inactive	inactive	inactive	inactive	inactive	inactive	4.16 µM
O=C1C[C@H]2SS[C@@]34C[C@@H]1[C@@H]([C@H]2O)N3C(=O)[C@]12C[C@H]3C(=O)[C@H](C[C@H](O)[C@H]3N1C4=O)S2	inactive	inactive	inactive	inactive	inactive	inactive	–
O=C1C[C@H]2S[C@@]34C[C@@H]1[C@@H]([C@H]2O)N3C(=O)[C@@]12C[C@H]3C(=O)[C@@H](S1)[C@H](O)[C@H](O)[C@H]3N2C4=O [EPICOCCIN E]	inactive	inactive	inactive	inactive	inactive	inactive	1.98 µM
CS[C@@]12C[C@H]3C(=O)CC[C@H](O)[C@H]3N1C(=O)[C@]1(SC)C[C@H]3[C@@H]([C@@H](O)CC[C@@H]3O)N1C2=O	inactive	inactive	inactive	inactive	inactive	inactive	–
CS[C@@]12C[C@H]3C(=O)C[C@H](O)[C@H](O)[C@H]3N1C(=O)[C@@]13C[C@H]4C(=O)C[C@@H](SS1)[C@H](O)[C@H]4N3C2=O	inactive	inactive	inactive	inactive	inactive	inactive	–
CS[C@@]12C[C@H]3C(=O)CC[C@H](O)[C@H]3N1C(=O)[C@@]13C[C@H]4C(=O)C[C@@H](S1)[C@H](O)[C@H]4N3C2=O	inactive	inactive	inactive	inactive	inactive	inactive	–
O=C1C[C@H]2SS[C@@]34C[C@@H]1[C@@H]([C@H]2O)N3C(=O)[C@@]12C[C@H]3C(=O)[C@@H](S1)[C@@H](O)[C@H](O)[C@H]3N2C4=O	inactive	inactive	inactive	inactive	inactive	inactive	–
CCO[C@@H]1[C@H](O)[C@@H]2[C@H]3C[C@@]4(S[C@@H]1C3=O)C(=O)N1[C@@H]3[C@@H](O)[C@H]5CC(=O)[C@@H]3C[C@@]1(SS5)C(=O)N24 [EPICOCCIN S]	inactive	inactive	inactive	inactive	inactive	inactive	4.95 µM
O=C1C[C@@H]2SS[C@@]34C[C@@H]1[C@@H]([C@H]2O)N3C(=O)[C@@]12C[C@H]3C(=O)C[C@H](SS1)[C@H](O)[C@H]3N2C4=O	inactive	inactive	inactive	inactive	inactive	inactive	–
CS[C@@]12C[C@H]3[C@@H]([C@@H](O)CC[C@@H]3O)N1C(=O)[C@@]13C[C@H]4C(=O)C[C@@H](S1)[C@H](O)[C@H]4N3C2=O	inactive	inactive	inactive	inactive	inactive	inactive	–
